From ChEMBL document CHEMBL1155759, “New spirostanol steroids and steroidal saponins from roots and rhizomes of Dracaena angustifolia and their antiproliferative activity” (J Nat Prod, 2001)
Structures can show the parent of a compound that is named as a salt.

Legend:
Format in all cases: functional, cell-based
[1] = Antiproliferative activity against mouse Colon 26-L5 cells assessed as cell viability after 72 hrs by MTT assay
HT-1080 = experiment: Antiproliferative activity against human HT1080 cells assessed as cell viability after 72 hrs by MTT assay; details: HT-1080, 72 h
Method in brief: (§1)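 MTT viability assay. HT-1080 and B-16 BL6 were kept in Eagle's MEM, colon 26-L5 in RPMI, all with 10% FCS, 0.1% NaHCO3 and 2 mM glutamine. 2500 cells/well were attached for 24 h at 37 °C, 5% CO2, then exposed 72 h to graded concentrations (DMSO stock, final DMSO <0.1%). MTT was added for 2 h, formazan read at 540 nm, and IC50 taken from means of four wells.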

[2] = Antiproliferative activity against mouse B16-BL6 cells assessed as cell viability after 72 hrs by MTT assay; details: B16-BL6, 72 h; method in brief: as §1

Work on `CC1CC[C@@]2(OC1)O[C@H]1C[C@@]3(O)[C@@H]4CC=C5C[C@@H](O)C[C@@H](O)[C@]5(C)[C@H]4CC[C@]3(C)[C@@]1(O)[C@@H]2C` (mixture of isomers) [(25R,S)-NAMOGENIN A] yielded an IC50 [1] greater than 100 µM, an IC50 (HT-1080) greater than 100 µM and an IC50 [2] greater than 100 µM.

Work on `C=C1CC[C@@]2(OC1)O[C@H]1C[C@H]3[C@@H]4CC=C5C[C@@H](O)C[C@@H](O[C@@H]6OC[C@H](O)[C@H](O)[C@H]6O)[C@]5(C)[C@H]4CC[C@]3(C)[C@H]1[C@@H]2C` yielded an IC50 [1] of 77.2 µM, an IC50 (HT-1080) of 40 µM and an IC50 [2] of 47.9 µM.

With `C=C1CC[C@@]2(OC1)O[C@H]1C[C@H]3[C@@H]4CC=C5C[C@@H](O)C[C@@H](O[C@@H]6OC[C@H](O)[C@H](O)[C@H]6O[C@@H]6O[C@@H](C)[C@H](O)[C@@H](O)[C@H]6O)[C@]5(C)[C@H]4CC[C@]3(C)[C@H]1[C@@H]2C` the IC50 [1] was 95.3 µM, the IC50 (HT-1080) was 42.1 µM and the IC50 [2] was 41.2 µM.

For `C=C1CO[C@@]2(O[C@H]3C[C@H]4[C@@H]5CC=C6C[C@@H](O)C[C@@H](O[C@@H]7OC[C@H](O)[C@H](O)[C@H]7O[C@@H]7O[C@@H](C)[C@H](O)[C@@H](O)[C@H]7O)[C@]6(C)[C@H]5CC[C@]4(C)[C@H]3[C@@H]2C)[C@@H](O)[C@H]1O[C@@H]1O[C@H](C)[C@H](O)[C@H](O)[C@H]1O` [NAMONIN C], the IC50 [1] was greater than 100 µM, the IC50 (HT-1080) was 27.7 µM and the IC50 [2] was greater than 100 µM.

Molecule `C=C1CO[C@@]2(O[C@H]3C[C@H]4[C@@H]5CC=C6C[C@@H](O)C[C@@H](O[C@@H]7OC[C@H](O)[C@H](O)[C@H]7O[C@@H]7O[C@@H](C)[C@H](OC(C)=O)[C@@H](O)[C@H]7O)[C@]6(C)[C@H]5CC[C@]4(C)[C@H]3[C@@H]2C)[C@@H](O)[C@H]1O[C@@H]1O[C@H](C)[C@H](O)[C@H](O)[C@H]1O` [NAMONIN D] has an IC50 [1] of 97.4 µM, an IC50 (HT-1080) of 21.6 µM and an IC50 [2] of 42.4 µM.

Molecule `COc1cccc2c1C(=O)c1c(O)c3c(c(O)c1C2=O)C[C@@](O)(C(=O)CO)C[C@@H]3O[C@H]1C[C@H](N)[C@H](O)[C@H](C)O1` [DOXORUBICIN HYDROCHLORIDE] has an IC50 (HT-1080) of 0.2 µM and an IC50 [2] of 0.2 µM.

For `C=C(CCC1=C(C)[C@H]2[C@H](C[C@H]3[C@@H]4CC=C5C[C@@H](O)C[C@@H](O[C@@H]6OC[C@H](O)[C@H](O)[C@H]6O[C@@H]6O[C@@H](C)[C@H](O)[C@@H](O)[C@H]6O)[C@]5(C)[C@H]4CC[C@@]32C)O1)CO[C@@H]1O[C@H](CO)[C@@H](O)[C@H](O)[C@H]1O`, the IC50 [1] was greater than 100 µM, the IC50 (HT-1080) was greater than 100 µM and the IC50 [2] was greater than 100 µM.

With `C=C1CO[C@@]2(O[C@H]3C[C@H]4[C@@H]5CC=C6C[C@@H](O)C[C@@H](O[C@@H]7OC[C@H](O)[C@H](O)[C@H]7O[C@@H]7O[C@@H](C)[C@H](OC(C)=O)[C@@H](OC(C)=O)[C@H]7OC(C)=O)[C@]6(C)[C@H]5CC[C@]4(C)[C@H]3[C@@H]2C)[C@@H](O)[C@H]1O[C@@H]1O[C@H](C)[C@H](O)[C@H](O)[C@H]1O` the IC50 [1] was 30.2 µM, the IC50 (HT-1080) was 3.8 µM and the IC50 [2] was 20.9 µM.

Molecule `C=C1CO[C@@]2(O[C@H]3C[C@H]4[C@@H]5CC=C6C[C@@H](O)C[C@@H](O[C@@H]7OC[C@H](O)[C@H](O[C@@H]8OC[C@@H](O)[C@H](O)[C@H]8O)[C@H]7O[C@@H]7O[C@@H](C)[C@H](OC(C)=O)[C@@H](OC(C)=O)[C@H]7OC(C)=O)[C@]6(C)[C@H]5CC[C@]4(C)[C@H]3[C@@H]2C)[C@@H](O)[C@H]1O` has an IC50 [1] of 76.6 µM, an IC50 (HT-1080) of 11.1 µM and an IC50 [2] of 28.4 µM.

In the case of `C=C1CO[C@@]2(O[C@H]3C[C@H]4[C@@H]5CC=C6C[C@@H](O)C[C@@H](O[C@@H]7OC[C@H](O)[C@H](O[C@@H]8OC[C@@H](OC(C)=O)[C@H](O)[C@H]8O)[C@H]7O[C@@H]7O[C@@H](C)[C@H](OC(C)=O)[C@@H](OC(C)=O)[C@H]7OC(C)=O)[C@]6(C)[C@H]5CC[C@]4(C)[C@H]3[C@@H]2C)[C@@H](O)[C@H]1O[C@@H]1O[C@H](C)[C@H](O)[C@H](O)[C@H]1O` [NAMONIN B], the IC50 [1] is reported as 27.7 µM, the IC50 (HT-1080) is reported as 0.3 µM and the IC50 [2] is reported as 11.8 µM.

Molecule `C=C1CO[C@@]2(O[C@H]3C[C@H]4[C@@H]5CC=C6C[C@@H](O)C[C@@H](O[C@@H]7OC[C@H](O)[C@H](O[C@@H]8OC[C@@H](O)[C@H](O)[C@H]8O)[C@H]7O[C@@H]7O[C@@H](C)[C@H](OC(C)=O)[C@@H](OC(C)=O)[C@H]7OC(C)=O)[C@]6(C)[C@H]5CC[C@]4(C)[C@H]3[C@@H]2C)[C@@H](O)[C@H]1O[C@@H]1O[C@H](C)[C@H](O)[C@H](O)[C@H]1O` has an IC50 [1] of 22.1 µM, an IC50 (HT-1080) of 0.6 µM and an IC50 [2] of 11.9 µM.

`C=C1CO[C@@]2(O[C@H]3C[C@H]4[C@@H]5CC=C6C[C@@H](O)C[C@@H](O[C@@H]7OC[C@H](O)[C@H](O)[C@H]7O[C@@H]7O[C@@H](C)[C@H](O)[C@@H](O)[C@H]7O)[C@]6(C)[C@H]5CC[C@]4(C)[C@H]3[C@@H]2C)[C@@H](O)[C@H]1O` gave an IC50 [1] of 5.3 µM, an IC50 (HT-1080) of 56.5 µM and an IC50 [2] of 4.2 µM.

Work on `O=c1[nH]cc(F)c(=O)[nH]1` [FLUOROURACIL] yielded an IC50 [1] of 0.5 µM, an IC50 (HT-1080) of 1.5 µM and an IC50 [2] of 0.6 µM.

For `CC1CC[C@@]2(OC1)O[C@H]1C[C@@]3(O)[C@@H]4CC=C5C[C@@H](O)C[C@@H](O)[C@]5(C)[C@H]4CC[C@]3(C)[C@H]1[C@@H]2C` (single isomer, unassigned) [NAMOGENIN B], the IC50 [1] was greater than 100 µM, the IC50 (HT-1080) was greater than 100 µM and the IC50 [2] was greater than 100 µM.

`C=C1CC[C@@]2(OC1)O[C@H]1C[C@@]3(O)[C@@H]4CC=C5C[C@@H](O)C[C@@H](O)[C@]5(C)[C@H]4CC[C@]3(C)[C@@]1(O)[C@@H]2C` [NAMOGENIN C] showed an IC50 [1] greater than 100 µM, an IC50 (HT-1080) greater than 100 µM and an IC50 [2] greater than 100 µM.

`C=C1CO[C@@]2(O[C@H]3C[C@H]4[C@@H]5CC=C6C[C@@H](O)C[C@@H](O[C@@H]7OC[C@H](O)[C@H](O[C@@H]8OC[C@@H](O)[C@H](OC(C)=O)[C@H]8O)[C@H]7O[C@@H]7O[C@@H](C)[C@H](OC(C)=O)[C@@H](OC(C)=O)[C@H]7OC(C)=O)[C@]6(C)[C@H]5CC[C@]4(C)[C@H]3[C@@H]2C)[C@@H](O)[C@H]1O[C@@H]1O[C@H](C)[C@H](O)[C@H](O)[C@H]1O` [NAMONIN A] showed an IC50 [1] of 26.6 µM, an IC50 (HT-1080) of 0.2 µM and an IC50 [2] of 9.7 µM.

`CC(=O)O[C@H]1CO[C@@H](O[C@@H]2C[C@H](O)CC3=CC[C@H]4[C@@H]5C[C@@H]6OC(CC[C@@H](C)CO[C@@H]7O[C@H](CO)[C@@H](O)[C@H](O)[C@H]7O)=C(C)[C@@H]6[C@@]5(C)CC[C@@H]4[C@]32C)[C@H](O[C@@H]2O[C@@H](C)[C@H](O)[C@@H](O)[C@H]2O)[C@H]1O[C@@H]1OC[C@@H](O)[C@H](O)[C@H]1O` [NAMONIN E] showed an IC50 [1] greater than 100 µM, an IC50 (HT-1080) of 21.8 µM and an IC50 [2] greater than 100 µM.
